RBBP9 inh: human RBBP9 hydrolase inhibition. inhibition, % at 7.94 µM. actives 0.2% (n = 220,000). O75884. recombinant RBBP9, FP-Rh probe fluorescence polarization. AID 1515;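 active = inhibition above the campaign mean of all tested compounds plus 3 SD, cut at about 14% in these data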;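 note: plate controls were DMSO wells with RBBP9 for no effect and wells lacking RBBP9 protein for full effect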
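Controls: DMSO-treated enzyme wells and wells lacking RBBP9 | Material: RBBP9 protein | Technique: Fluorescence polarization | Replication: Single well per compound, no replicates | Buffer or medium: Tris-NaCl-Pluronic buffer, pH 8.0 | Timing: 30 min compound preincubation, 45 min probe labeling, 25 °C | Read-out basis: Percent inhibition from mP, scaled between DMSO and no-protein wells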
MBD2 DNA inh: MBD2-methylated oligo binding inhibition; Q9UBB5; TR-FRET, MBD2 binding to methylated oligonucleotide; inhibition, % at 4.4 µM; actives 0.31% (n = 370,000); AID 686964; in the data active = inhibition above about 13%
PRMT1 FP inh: blocks human protein arginine methyltransferase 1; actives 1.3% (n = 370,000); AID 652257; recombinant PRMT1, activity-based probe fluorescence polarization; inhibition, % at 2.79 µM; Q99873;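 active = inhibition above about 21% made by adding two undisclosed values, limit read from the data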
UHRF1 MBD2 ctr: blocks human UHRF1 binding to methylated DNA; UHRF1 binding to methylated oligo, TR-FRET; AID 687016; actives 0.75% (n = 370,000); inhibition, % at 4.4 µM; Q96T88; in the data active = inhibition above about 21%;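 note: UHRF1 SRA domain binding a hemimethylated CpG hairpin DNA probe; 0% = median of test compound wells and 100% = reference inhibitor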
ABHD5 PLIN5 PPI: ABHD5-PLIN5 protein interaction inhibition; Split G. princeps luciferase complementation, luminescence, 4 h; actives 0.78% (n = 360,000); Q00G26+Q8WTS1; inhibition, % at 4 µM; AID 602281;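 active = inhibition above the mean inhibition across every tested compound plus 3 SD, cut at about 22% in these data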;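 note: 0% = DMSO only wells and the 100% control is not disclosed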
LEDGF integ inh: blocks HIV-1 LEDGF/p75-dependent DNA integration | TR-FRET IN-LEDGF/p75 DNA integration, Eu/Cy5 | inhibition, % at 3.7 µM | actives 0.64% (n = 370,000) | AID 743269;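 active = inhibition above the screen-wide mean plus 3 SD, cut at about 13% in these data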;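 note: signal is the Cy5 over europium emission ratio at 671 and 618 nm; 0% = plate median of compound wells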
PRMT1 inh conf: confirmation of human PRMT1 inhibitors; actives 42% (n = 3,300); inhibition, % at 2.79 µM; recombinant His-PRMT1, activity-based probe fluorescence polarization; shares compounds with PRMT1 FP inh;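 active = mean inhibition across replicates above the hit cutoff derived for the earlier primary screen, cut at about 22% in these data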
UHRF1 ctr MBD2: counter-screen for MBD2 inhibitors: human UHRF1 methylated DNA binding inhibitors; shares compounds with MBD2 DNA inh; UHRF1 binding to methylated oligonucleotide, TR-FRET; inhibition, % at 4.4 µM; actives 25% (n = 1,000); AID 720530; in the data active = inhibition above about 21%;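 note: UHRF1 SRA domain binding a labeled hemimethylated CpG hairpin DNA; 0% = vehicle only and 100% = reference inhibitor with vehicle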
MBD2 confirm: MBD2-DBD methyl-DNA binding inhibition, TR-FRET confirmation. inhibition, % at 4.4 µM. shares compounds with MBD2 DNA inh. AID 720531. TR-FRET MBD2-DBD binding to methylated oligonucleotide. actives 26% (n = 1,000)
IN multimer act: activates HIV-1 integrase multimerization in LEDGF counter-screen; AID 1053131; actives 17% (n = 2,000); shares compounds with LEDGF integ inh; activation, % at 7.7 µM; TR-FRET HIV-1 integrase multimerization, biochemical; in the data active = activation above about 8.9%
TR-FRET interf: optically interferes with TR-FRET readout in LEDGF counter-screen; shares compounds with LEDGF integ inh; TR-FRET optical interference counterscreen, HIV-1 IN multimerization; inhibition, % at 7.7 µM; 2,000 tested, under 10 active; AID 1053135;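 active = inhibition above the mean over all tested compounds plus 3 SD, which no compound reached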;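 note: 0% = integrase with antibodies and DMSO and 100% = antibodies without integrase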
IN-LEDGF confirm: LEDGF/p75-dependent HIV-1 integration inhibition, confirmation. shares compounds with LEDGF integ inh. TR-FRET LEDGF/p75-dependent HIV-1 integration, biochemical. inhibition, % at 3.7 µM. actives 36% (n = 2,000). AID 1053136
An asterisk follows results filed as active; · = no result shown. Sampled rows, rich in hits. Any-hit rate of the full collection: about 3.1%. Cut-off read from the data, not from the text of the source, unless noted: active = inhibition above about 14%; inactive = the rest.

SMILES	RBBP9 inh	MBD2 DNA inh	PRMT1 FP inh	UHRF1 MBD2 ctr	ABHD5 PLIN5 PPI	LEDGF integ inh	PRMT1 inh conf	IN multimer act	TR-FRET interf	IN-LEDGF confirm	others
Cc1cc(S(=O)(=O)c2ccc([N+](=O)[O-])cn2)ccc1Br	·	-5	11	0	16	2	·	·	·	·
Cc1noc(/C=C/c2ccco2)c1S(=O)(=O)N1CCC(C(=O)NCc2ccco2)CC1	-5	-8	32*	1	4	33*	0	3	-9	1
O[C@H](COc1cccc(Cl)c1)CN1CCC(C(O)(c2ccccc2)c2ccccc2)CC1	·	-7	-4	-2	·	7	·	·	·	·
O=C(NCc1ccccc1Cl)C1CCCN(c2nc3ccccc3o2)C1 (stereo not drawn)	·	-1	13	2	·	0	·	·	·	·
C/C(=C\c1cccc(Cl)c1Cl)C(=O)c1c(C)cc(C)[nH]c1=O	·	-6	1	0	-1	-4	·	·	·	·
FC(F)Sc1ccc(NC(=S)NC2CCCCC2)cc1	-8	-5	8	-5	-13	5	·	·	·	·
Cc1nc2sc(C(c3ccco3)N3CCN(c4cccc(Cl)c4)CC3)c(O)n2n1 (stereo not drawn)	-7	4	65*	4	16	20*	1	0	0	5
S=c1[nH]nc(COc2ccccc2)n1/N=C/c1ccc(Cl)c(Cl)c1	·	-5	1	-1	-6	4	·	·	·	·
CN(CCCOC(=O)c1occ2ccccc12)C1CN(Cc2cn(Cc3ccccc3Cl)nn2)S(=O)(=O)C1 (stereo not drawn)	·	9	5	2	·	0	·	·	·	·
COc1cc(-n2c(C)nc3cc(C(=O)N4CCN(C(C)=O)CC4)ccc32)cc(OC)c1OC	·	4	2	1	·	0	·	·	·	·
O=C(C(=O)N1CCN(S(=O)(=O)c2cccc3ccccc23)CC1)c1cccc(C(F)(F)F)c1	·	2	-3	3	·	0	·	·	·	·
NC(=O)CSc1nc2scc(-c3ccco3)c2c(=O)n1-c1ccccc1	-12	1	76*	3	49*	17*	9	-1	3	5
O=C(O)C(Cc1ccccc1)N1C(=O)/C(=C/C=C/c2ccco2)SC1=S (stereo not drawn)	5	94*	61*	98*	0	86*	34*	27*	-95	82*	UHRF1 ctr MBD2=98*;MBD2 confirm=71*
CC(=NNC(=S)N1CC2CCC(CC2)C1)c1cnccn1	·	2	25*	-6	-1	-5	2	·	·	·
C=CCN1CCc2nc(N)sc2CC1	6	12	61*	4	-10	14*	11	0	-2	3
Clc1ccc([C@H]2OC[C@@]3(CNCCc4c[nH]c5ccccc45)CS[C@H](c4ccc(Cl)cc4)N23)cc1	·	-6	-1	-1	·	8	·	·	·	·
Cc1ccc(-n2c(SCC(=O)c3ccc(F)cc3)nnc2-c2cccnc2)cc1	·	-5	0	1	·	0	·	·	·	·
O=C1CC(SC(=S)C2CCCC2=O)C(=O)N1 (stereo not drawn)	·	17*	64*	54*	-30	24*	82*	7	-37	22*
COc1ccccc1NC(=O)/C(C#N)=C/C=C/c1ccco1	1	6	28*	6	-4	25*	9	1	-5	4
Cc1ccc(-c2csc(NS(=O)(=O)c3cccc(F)c3)n2)o1	·	3	54*	11	21	16*	21	9.0*	-45	15*
CN1[C@@H](Cc2ccccc2)COc2cccc(N3CCCC3)c2S1(=O)=O	·	1	-6	0	·	3	·	·	·	·
CCCCOCCCNC(=O)C[C@H]1C[C@@]2(C(=O)OC)C(=C[C@H](C(C)C)O[C@@H]2C2CC2)N(Cc2cccc3ccccc23)C1=O	·	-4	3	1	·	-1	·	·	·	·
CCOC(=O)c1ccc(N2C(=O)c3n[nH]c(-c4ccco4)c3C2c2cccc([N+](=O)[O-])c2)cc1 (stereo not drawn)	-11	-5	60*	-2	0	16*	1	-1	6	10
CC(C)C1NC2(C(=O)c3ccccc3C2=O)C2C(=O)N(c3ccc(F)cc3)C(=O)C12 (stereo not drawn)	-3	-3	33*	0	-7	39*	44*	2	-6	-1
COC(=O)C1CCCN(C(=O)C2CCN(S(=O)(=O)c3cccs3)CC2)C1 (stereo not drawn)	·	0	1	2	·	2	·	·	·	·
SMILES	RBBP9 inh	MBD2 DNA inh	PRMT1 FP inh	UHRF1 MBD2 ctr	ABHD5 PLIN5 PPI	LEDGF integ inh	PRMT1 inh conf	IN multimer act	TR-FRET interf	IN-LEDGF confirm	others
O=C1c2ccccc2C(=O)N1N(c1ccccc1)c1ccccc1	·	4	2	1	9	-1	·	·	·	·
C=C1c2cccc(O)c2C(=O)C2C(=O)[C@]3(O)C(=O)C(C(N)=O)C(=O)[C@@H](N(C)C)[C@@H]3[C@@H](O)[C@H]12 (stereo partly drawn)	·	90*	62*	96*	6	86*	22*	37*	-131	52*	UHRF1 ctr MBD2=11;MBD2 confirm=7
Cc1ccc2nc(/C(C#N)=C/c3ccccc3C(=O)O)[nH]c2c1	·	-4	-7	-6	3	5	·	·	·	·
CCN1CCCC1CNC(=O)Cn1nc(C)n2c(cc3cc(F)ccc32)c1=O (stereo not drawn)	·	11	33*	16	5	19*	2	3	-9	-2
O=c1c2cc(Cl)ccc2oc2nc3n(c(=O)c12)CCCS3	-9	3	63*	-9	2	22*	52*	-1	8	27*
CC1OC2CC(=O)OC2C2=C1C(=O)c1c(O)cccc1C2=O (stereo not drawn)	·	-2	90*	18	101*	19*	73*	-1	3	41*
Cc1cccc(-c2n[nH]c(=S)n2/N=C/C=C/c2ccco2)c1	-2	11	46*	26*	1	29*	11	2	-12	8
